From ChEMBL document CHEMBL1128446, “Pyrazinoic acid esters with broad spectrum in vitro antimycobacterial activity” (1995)
In brackets after ≈: the same amount, converted by molar mass.

How the values were obtained:
Type in all cases: functional
[1] = system: Mycobacterium avium; experiment: Minimum Inhibitory Concentration against clinical isolates of Mycobacterium avium complex ATCC 49601
Summary of the method: (§1)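 Broth macrodilution in tubes of modified Middlebrook 7H10 broth (agar and malachite green omitted) with 10% OADC and 0.05% Tween 80 at pH 5.8. Cultures were grown 3 days at 37 °C on a rotary shaker, then diluted with 7H10 broth to 1 Klett unit/mL. Stocks were made in water or DMSO and filter-sterilised; 2-fold serial dilutions were tested. Tubes shaken 7–10 days at 37 °C, with a drug-free control. MIC = lowest concentration (μg/mL) with no visible turbidity.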

[2] = system: Mycobacterium kansasii; experiment: Minimum Inhibitory Concentration against clinical isolates of Mycobacterium kansasii S
Summary of the method: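 Grown 3 days at 37 °C on a rotary shaker in modified Middlebrook 7H10 broth (agar and malachite green omitted) with 10% OADC and 0.05% Tween 80. Diluted to 1 Klett unit/mL. Tubes held serial 2-fold dilutions in 7H10 broth at pH 5.8, from stocks in water or DMSO, and were shaken at 37 °C for 7–10 days with a drug-free control. MIC was the lowest concentration with no visible turbidity.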

[3] = system: Mycobacterium avium; experiment: Minimum Inhibitory Concentration in clinical isolates against Mycobacterium avium complex 101; summary of the method: as §1
[4] = system: Mycobacterium tuberculosis; experiment: Minimum Inhibitory Concentration against Mycobacterium tuberculosis ATCC 35801; summary of the method: as §1
[5] = system: Mycobacterium tuberculosis; experiment: Minimum Inhibitory Concentration against Mycobacterium tuberculosis ATCC 27294; details: Mycobacterium tuberculosis, ATCC 27294; read-out: MIC; summary of the method: as §1

Compound | MIC [1] | MIC [2] | MIC [3] | MIC [4] | MIC [5]
CCCCCCOC(=O)c1cnc(F)cn1 | 64 µg/mL (≈ 283 µM) | 8 µg/mL (≈ 35.4 µM) | 64 µg/mL (≈ 283 µM) | 4 µg/mL (≈ 17.7 µM) | –
CCCCCCCC(C)(CCCCC)OC(=O)c1cnc(Cl)cn1 (stereo not given) | > 64 µg/mL | – | > 64 µg/mL | 4 µg/mL (≈ 11.3 µM) | 2 µg/mL (≈ 5.64 µM)
CCCOC(=O)c1cnc(C)cn1 | > 64 µg/mL | 8 µg/mL (≈ 44.4 µM) | > 64 µg/mL | 4 µg/mL (≈ 22.2 µM) | 2 µg/mL (≈ 11.1 µM)
CCCCCCCCCCOC(=O)c1cnc(F)cn1 | 32 µg/mL (≈ 113 µM) | 1 µg/mL (≈ 3.54 µM) | 32 µg/mL (≈ 113 µM) | 4 µg/mL (≈ 14.2 µM) | 2 µg/mL (≈ 7.08 µM)
COC(=O)c1cnccn1 | > 256 µg/mL | > 64 µg/mL | – | 16 µg/mL (≈ 116 µM) | < 8 µg/mL
CC(C)COC(=O)c1cnc(Cl)cn1 | 64 µg/mL (≈ 298 µM) | < 1 µg/mL | 64 µg/mL (≈ 298 µM) | 0.25 µg/mL (≈ 1.16 µM) | 2 µg/mL (≈ 9.32 µM)
CCCCCCC(C)(C)OC(=O)c1cnc(Cl)cn1 | 64 µg/mL (≈ 225 µM) | 1 µg/mL (≈ 3.51 µM) | 64 µg/mL (≈ 225 µM) | 4 µg/mL (≈ 14 µM) | 0.25 µg/mL (≈ 0.878 µM)
CCCCCCC(C)(CCCCCC)OC(=O)c1cnc(Cl)cn1 | 16 µg/mL (≈ 45.1 µM) | 2 µg/mL (≈ 5.64 µM) | > 64 µg/mL | 0.5 µg/mL (≈ 1.41 µM) | 0.25 µg/mL (≈ 0.704 µM)
CCCCCCCCC(C)OC(=O)c1cnc(Cl)cn1 (stereo not given) | 32 µg/mL (≈ 107 µM) | < 0.12 µg/mL | 32 µg/mL (≈ 107 µM) | 0.5 µg/mL (≈ 1.67 µM) | 0.06 µg/mL (≈ 0.201 µM)
CCCCCCCCCC(C)(C)OC(=O)c1cnc(Cl)cn1 | 256 µg/mL (≈ 783 µM) | 0.5 µg/mL (≈ 1.53 µM) | 256 µg/mL (≈ 783 µM) | 1 µg/mL (≈ 3.06 µM) | 8 µg/mL (≈ 24.5 µM)
CCCCCC(C)(CCCCC)OC(=O)c1cnc(Cl)cn1 | 64 µg/mL (≈ 196 µM) | 8 µg/mL (≈ 24.5 µM) | 64 µg/mL (≈ 196 µM) | 8 µg/mL (≈ 24.5 µM) | 8 µg/mL (≈ 24.5 µM)
COC(=O)c1cnc(C)cn1 | > 256 µg/mL | 32 µg/mL (≈ 210 µM) | > 256 µg/mL | 8 µg/mL (≈ 52.6 µM) | 16 µg/mL (≈ 105 µM)
CCCCCCC(C)(CCCC)OC(=O)c1cnc(Cl)cn1 (stereo not given) | – | 4 µg/mL (≈ 12.2 µM) | > 256 µg/mL | 8 µg/mL (≈ 24.5 µM) | 4 µg/mL (≈ 12.2 µM)
CCCCCCCCC(CC)OC(=O)c1cnc(Cl)cn1 (stereo not given) | 32 µg/mL (≈ 102 µM) | < 0.03 µg/mL | 64 µg/mL (≈ 205 µM) | 0.25 µg/mL (≈ 0.799 µM) | 0.5 µg/mL (≈ 1.6 µM)
O=C(OCc1ccccc1)c1cnccn1 | 64 µg/mL (≈ 299 µM) | 1 µg/mL (≈ 4.67 µM) | 64 µg/mL (≈ 299 µM) | 1 µg/mL (≈ 4.67 µM) | < 1 µg/mL
CCCCCC(C)(CCCC)OC(=O)c1cnc(Cl)cn1 (stereo not given) | 256 µg/mL (≈ 818 µM) | 16 µg/mL (≈ 51.1 µM) | 256 µg/mL (≈ 818 µM) | 8 µg/mL (≈ 25.6 µM) | 4 µg/mL (≈ 12.8 µM)
CCCCCCCCCCCOC(=O)c1cnc(Cl)cn1 | 8 µg/mL (≈ 25.6 µM) | 0.06 µg/mL (≈ 0.192 µM) | 16 µg/mL (≈ 51.1 µM) | 0.5 µg/mL (≈ 1.6 µM) | 0.25 µg/mL (≈ 0.799 µM)
COC(=O)c1cnc(F)cn1 | 64 µg/mL (≈ 410 µM) | 8 µg/mL (≈ 51.2 µM) | 64 µg/mL (≈ 410 µM) | 8 µg/mL (≈ 51.2 µM) | 4 µg/mL (≈ 25.6 µM)
CC(C)(OC(=O)c1cnc(Cl)cn1)c1ccccc1 | – | 16 µg/mL (≈ 57.8 µM) | – | 16 µg/mL (≈ 57.8 µM) | 16 µg/mL (≈ 57.8 µM)
CCCCCCCC(OC(=O)c1cnc(Cl)cn1)C(C)(C)C (stereo not given) | – | 0.25 µg/mL (≈ 0.765 µM) | > 256 µg/mL | 2 µg/mL (≈ 6.12 µM) | 0.5 µg/mL (≈ 1.53 µM)
O=C(OCc1ccc(Br)cc1)c1cnc(Cl)cn1 | 64 µg/mL (≈ 195 µM) | 0.125 µg/mL (≈ 0.382 µM) | 32 µg/mL (≈ 97.7 µM) | 1 µg/mL (≈ 3.05 µM) | 1 µg/mL (≈ 3.05 µM)

Compound | MIC [1] | MIC [2] | MIC [3] | MIC [4] | MIC [5]
CCCCC(OC(=O)c1cnc(Cl)cn1)c1ccccc1 (stereo not given) | 64 µg/mL (≈ 210 µM) | 1 µg/mL (≈ 3.28 µM) | 128 µg/mL (≈ 420 µM) | 2 µg/mL (≈ 6.56 µM) | 4 µg/mL (≈ 13.1 µM)
CCCCCCCCCCCCCCCOC(=O)c1cnccn1 | 8 µg/mL (≈ 23.9 µM) | 1 µg/mL (≈ 2.99 µM) | 32 µg/mL (≈ 95.7 µM) | 0.12 µg/mL (≈ 0.359 µM) | 0.06 µg/mL (≈ 0.179 µM)
CC(C)(C)C(OC(=O)c1cnc(Cl)cn1)c1ccccc1 (stereo not given) | 256 µg/mL (≈ 840 µM) | 2 µg/mL (≈ 6.56 µM) | 128 µg/mL (≈ 420 µM) | 4 µg/mL (≈ 13.1 µM) | 4 µg/mL (≈ 13.1 µM)
O=C(Oc1c(Br)cc(Br)cc1Br)c1cnccn1 | 128 µg/mL (≈ 293 µM) | 64 µg/mL (≈ 146 µM) | 128 µg/mL (≈ 293 µM) | 32 µg/mL (≈ 73.2 µM) | 32 µg/mL (≈ 73.2 µM)
Cc1cc(C(C)(C)C)c(OC(=O)c2cnccn2)c(C(C)(C)C)c1 | > 1020 µg/mL | > 16 µg/mL | > 1020 µg/mL | – | 128 µg/mL (≈ 392 µM)
CCCCCCCCCCC(OC(=O)c1cnc(Cl)cn1)C(C)(C)C (stereo not given) | 256 µg/mL (≈ 694 µM) | 4 µg/mL (≈ 10.8 µM) | > 256 µg/mL | 8 µg/mL (≈ 21.7 µM) | 16 µg/mL (≈ 43.4 µM)
CCCCCCCC(C)(CCCC)OC(=O)c1cnc(Cl)cn1 (stereo not given) | > 256 µg/mL | 16 µg/mL (≈ 46.9 µM) | > 256 µg/mL | 8 µg/mL (≈ 23.5 µM) | 4 µg/mL (≈ 11.7 µM)
CC(C)COC(=O)c1cnccn1 | – | > 64 µg/mL | 256 µg/mL (≈ 1420 µM) | 16 µg/mL (≈ 88.8 µM) | < 8 µg/mL
CCOC(=O)c1cnc(Cl)cn1 | 128 µg/mL (≈ 686 µM) | 2 µg/mL (≈ 10.7 µM) | 128 µg/mL (≈ 686 µM) | 2 µg/mL (≈ 10.7 µM) | 1 µg/mL (≈ 5.36 µM)
CCCCCCC(C)OC(=O)c1cnc(Cl)cn1 (stereo not given) | 16 µg/mL (≈ 59.1 µM) | < 0.015 µg/mL | 8 µg/mL (≈ 29.5 µM) | 0.25 µg/mL (≈ 0.923 µM) | 0.06 µg/mL (≈ 0.222 µM)
CCCCCCCCCC(C)OC(=O)c1cnc(Cl)cn1 (stereo not given) | 16 µg/mL (≈ 51.1 µM) | 0.25 µg/mL (≈ 0.799 µM) | 16 µg/mL (≈ 51.1 µM) | 0.125 µg/mL (≈ 0.4 µM) | 0.25 µg/mL (≈ 0.799 µM)
CCCCCC(CC)OC(=O)c1cnc(C)cn1 (stereo not given) | 64 µg/mL (≈ 256 µM) | 4 µg/mL (≈ 16 µM) | 64 µg/mL (≈ 256 µM) | 0.5 µg/mL (≈ 2 µM) | 1 µg/mL (≈ 3.99 µM)
O=C(OCc1ccccc1)c1cnc(Cl)cn1 | 4 µg/mL (≈ 16.1 µM) | 1 µg/mL (≈ 4.02 µM) | 8 µg/mL (≈ 32.2 µM) | 0.5 µg/mL (≈ 2.01 µM) | 1 µg/mL (≈ 4.02 µM)
CC(C)(C)OC(=O)c1cnc(Cl)cn1 | 128 µg/mL (≈ 596 µM) | < 1 µg/mL | 128 µg/mL (≈ 596 µM) | 0.5 µg/mL (≈ 2.33 µM) | 0.25 µg/mL (≈ 1.16 µM)
O=C(Oc1cccc2ccccc12)c1cnccn1 | 64 µg/mL (≈ 256 µM) | > 16 µg/mL | 128 µg/mL (≈ 511 µM) | – | 8 µg/mL (≈ 32 µM)
O=C(OCCc1ccccc1)c1cnc(Cl)cn1 | 8 µg/mL (≈ 30.5 µM) | 0.25 µg/mL (≈ 0.952 µM) | 32 µg/mL (≈ 122 µM) | 1 µg/mL (≈ 3.81 µM) | 1 µg/mL (≈ 3.81 µM)
CC(OC(=O)c1cnc(Cl)cn1)c1ccc(Br)cc1 (stereo not given) | 16 µg/mL (≈ 46.8 µM) | 0.25 µg/mL (≈ 0.732 µM) | 32 µg/mL (≈ 93.7 µM) | 8 µg/mL (≈ 23.4 µM) | 2 µg/mL (≈ 5.85 µM)
CCCOC(=O)c1cnc(Cl)cn1 | 16 µg/mL (≈ 79.8 µM) | 0.25 µg/mL (≈ 1.25 µM) | 16 µg/mL (≈ 79.8 µM) | < 0.03 µg/mL | 0.06 µg/mL (≈ 0.299 µM)
CCCCCCCOC(=O)c1cnc(Cl)cn1 | 16 µg/mL (≈ 62.3 µM) | < 0.03 µg/mL | 8 µg/mL (≈ 31.2 µM) | < 0.03 µg/mL | 0.06 µg/mL (≈ 0.234 µM)
CCC(C)(CC)OC(=O)c1cnc(Cl)cn1 | 256 µg/mL (≈ 1050 µM) | 2 µg/mL (≈ 8.24 µM) | > 256 µg/mL | 8 µg/mL (≈ 33 µM) | 8 µg/mL (≈ 33 µM)
CCCCCCOC(=O)c1cnc(Cl)cn1 | 16 µg/mL (≈ 65.9 µM) | 0.015 µg/mL (≈ 0.0618 µM) | 32 µg/mL (≈ 132 µM) | 0.125 µg/mL (≈ 0.515 µM) | 0.125 µg/mL (≈ 0.515 µM)
